# What was measured:
# Format in all cases: functional
# A498 = assay: Growth inhibition of human A498 cells at 1 nM after 96 hrs by MTT assay; parameters: scale not given: the % may be the effect or the level left
# SNB-75 = assay: Growth inhibition of human SNB75 cells at 1 nM after 96 hrs by MTT assay; parameters: scale not given: the % may be the effect or the level left
# SNB-19 = assay: Growth inhibition of human SNB19 cells at 1 nM after 96 hrs by MTT assay; parameters: scale not given: the % may be the effect or the level left
# HT-29 = assay: Growth inhibition of human HT-29 cells at 1 nM after 96 hrs by MTT assay; parameters: scale not given: the % may be the effect or the level left
# NCI-H226 = assay: Growth inhibition of human NCI-H226 cells at 1 nM after 96 hrs by MTT assay; parameters: scale not given: the % may be the effect or the level left
# HOP-92 = assay: Growth inhibition of human HOP92 cells at 1 nM after 96 hrs by MTT assay; parameters: scale not given: the % may be the effect or the level left
# SN12C [1] = assay: Growth inhibition of human SN12C cells at 10 uM after 96 hrs by MTT assay; parameters: scale not given: the % may be the effect or the level left
# ACHN [2] = assay: Growth inhibition of human ACHN cells at 10 uM after 96 hrs by MTT assay; parameters: scale not given: the % may be the effect or the level left
# OVCAR-3 [3] = assay: Growth inhibition of human OVCAR-3 cells at 10 uM after 96 hrs by MTT assay; parameters: scale not given: the % may be the effect or the level left
# UACC-62 [4] = assay: Growth inhibition of human UACC62 cells at 10 uM after 96 hrs by MTT assay; parameters: scale not given: the % may be the effect or the level left
# SK-MEL-2 = assay: Growth inhibition of human SK-MEL-2 cells at 10 uM after 96 hrs by MTT assay; parameters: scale not given: the % may be the effect or the level left
# Malme-3M = assay: Growth inhibition of human MALME-3M cells at 10 uM after 96 hrs by MTT assay; parameters: scale not given: the % may be the effect or the level left
# SF-268 [5] = assay: Growth inhibition of human SF268 cells at 10 uM after 96 hrs by MTT assay; parameters: scale not given: the % may be the effect or the level left
# HOP-62 = assay: Growth inhibition of human HOP62 cells at 10 uM after 96 hrs by MTT assay; parameters: scale not given: the % may be the effect or the level left
# EKVX = assay: Growth inhibition of human EKVX cells at 10 uM after 96 hrs by MTT assay; parameters: scale not given: the % may be the effect or the level left
# HL-60(TB) = assay: Growth inhibition of human HL-60(TB) cells at 10 uM after 96 hrs by MTT assay; parameters: scale not given: the % may be the effect or the level left
# U-251 = assay: Growth inhibition of human U251 cells at 10 nM after 96 hrs by MTT assay; parameters: scale not given: the % may be the effect or the level left
# SF-295 = assay: Growth inhibition of human SF295 cells after 96 hrs by MTT assay; conditions: SF-295, 96 h
# Method in brief: (§1)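 Tested in the NCI 60-cell-line panel in five-dose format; GI50 and LC50 values reported for each cell line.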
# UACC-62 [6] = assay: Growth inhibition of human UACC62 cells after 96 hrs by MTT assay; conditions: UACC-62, 96 h; method in brief: as §1
# OVCAR-3 [7] = assay: Growth inhibition of human OVCAR-3 cells after 96 hrs by MTT assay; conditions: OVCAR-3, 96 h; method in brief: as §1
# CAKI-1 = assay: Growth inhibition of human Caki1 cells after 96 hrs by MTT assay; conditions: CAKI-1, 96 h
# MDA-MB-231 = assay: Growth inhibition of human MDA-MB-231 cells after 96 hrs by MTT assay; conditions: MDA-MB-231, 96 h
# Method in brief: (§2)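 Run in the NCI 60 human tumour cell line panel as a five-dose assay. GI50 and LC50 were reported for each cell line.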
# [8] = Growth inhibition of human Hs 578T cells after 96 hrs by MTT assay; method in brief: as §2
# HCT-116 [9] = assay: Growth inhibition of human HCT116 cells after 96 hrs by MTT assay; conditions: HCT-116, 96 h; method in brief: as §2
# SR = assay: Growth inhibition of human SR cells after 96 hrs by MTT assay; method in brief: as §1
# [10] = Growth inhibition of human Hs 578T cells at 1 uM after 96 hrs by MTT assay; parameters: scale not given: the % may be the effect or the level left
# UO-31 = assay: Growth inhibition of human UO31 cells at 1 uM after 96 hrs by MTT assay; parameters: scale not given: the % may be the effect or the level left
# RXF 393 [11] = assay: Growth inhibition of human RXF393 cells at 1 uM after 96 hrs by MTT assay; parameters: scale not given: the % may be the effect or the level left
# T47D = assay: Growth inhibition of human T47D cells at 100 nM after 96 hrs by MTT assay; parameters: scale not given: the % may be the effect or the level left
# SN12C [12] = assay: Growth inhibition of human SN12C cells at 100 nM after 96 hrs by MTT assay; parameters: scale not given: the % may be the effect or the level left
# ACHN [13] = assay: Growth inhibition of human ACHN cells at 100 nM after 96 hrs by MTT assay; parameters: scale not given: the % may be the effect or the level left
# OVCAR-3 [14] = assay: Growth inhibition of human OVCAR-3 cells at 100 nM after 96 hrs by MTT assay; parameters: scale not given: the % may be the effect or the level left
# HCT-116 [15] = assay: Growth inhibition of human HCT116 cells at 100 nM after 96 hrs by MTT assay; parameters: scale not given: the % may be the effect or the level left
# MCF7 = assay: Growth inhibition of human MCF7 cells at 10 nM after 96 hrs by MTT assay; parameters: scale not given: the % may be the effect or the level left
# RXF 393 [16] = assay: Growth inhibition of human RXF393 cells at 10 nM after 96 hrs by MTT assay; parameters: scale not given: the % may be the effect or the level left
# SW-620 = assay: Growth inhibition of human SW620 cells at 10 nM after 96 hrs by MTT assay; parameters: scale not given: the % may be the effect or the level left
# COLO 205 = assay: Growth inhibition of human COLO205 cells at 10 nM after 96 hrs by MTT assay; parameters: scale not given: the % may be the effect or the level left
# NCI-H23 = assay: Growth inhibition of human NCI-H23 cells at 10 nM after 96 hrs by MTT assay; parameters: scale not given: the % may be the effect or the level left
# SK-MEL-5 = assay: Growth inhibition of human SK-MEL-5 cells at 1 uM after 96 hrs by MTT assay; parameters: scale not given: the % may be the effect or the level left
# SF-268 [17] = assay: Growth inhibition of human SF268 cells at 1 uM after 96 hrs by MTT assay; parameters: scale not given: the % may be the effect or the level left
# [18] = read-out: LC50 (the source's name)
# [19] = read-out: Log10GI50 (converted)
# [20] = read-out: Log10LC50 (converted)
smiles,measurement,setting,value
C=C(C)[C@H]1CC=C(C)C2=CO[C@@H](c3ccccc3F)[C@@H]21,Activity,A498,82%
same,Activity,SNB-75,85%
same,Activity,SNB-19,94%
same,Activity,HT-29,98%
same,Activity,NCI-H226,96%
same,Activity,HOP-92,88%
same,Activity,SN12C [1],100.7%
same,Activity,ACHN [2],93.56%
same,Activity,OVCAR-3 [3],115.72%
same,Activity,UACC-62 [4],54.63%
same,Activity,SK-MEL-2,71.47%
same,Activity,Malme-3M,101.14%
same,Activity,SF-268 [5],105.37%
same,Activity,HOP-62,108.33%
same,Activity,EKVX,102.28%
same,Activity,HL-60(TB),44.43%
same,Activity,U-251,94%
same,GI50,SF-295; read-out: GI50,4.49 µM
same,CC50,SF-295; [18],45.7 µM
same,GI50,SF-295; [19],4.47 µM
same,CC50,SF-295; [20],45.7 µM
same,TGI,SF-295; read-out: Log10TGI (converted),17.4 µM
same,TGI,SF-295; read-out: TGI,17.6 µM
same,GI50,UACC-62 [6]; read-out: GI50,3.31 µM
same,CC50,UACC-62 [6]; [18],51.5 µM
same,GI50,UACC-62 [6]; [19],3.31 µM
same,CC50,UACC-62 [6]; [20],51.3 µM
same,TGI,UACC-62 [6]; read-out: Log10TGI (converted),18.2 µM
same,TGI,UACC-62 [6]; read-out: TGI,18.3 µM
same,GI50,OVCAR-3 [7]; read-out: GI50,3.24 µM
same,CC50,OVCAR-3 [7]; [18],36.5 µM
same,GI50,OVCAR-3 [7]; [19],3.24 µM
same,CC50,OVCAR-3 [7]; [20],36.3 µM
same,TGI,OVCAR-3 [7]; read-out: Log10TGI (converted),12.9 µM
same,TGI,OVCAR-3 [7]; read-out: TGI,12.8 µM
same,GI50,CAKI-1; read-out: GI50,5.5 µM
same,CC50,CAKI-1; [18],> 100 µM
same,GI50,CAKI-1; [19],5.5 µM
same,CC50,CAKI-1; [20],> 100 µM
same,TGI,CAKI-1; read-out: Log10TGI (converted),39.8 µM
same,TGI,CAKI-1; read-out: TGI,39.8 µM
same,GI50,MDA-MB-231; read-out: GI50,6.73 µM
same,CC50,MDA-MB-231; [18],55.9 µM
same,GI50,MDA-MB-231; [19],6.76 µM
same,CC50,MDA-MB-231; [20],56.2 µM
same,TGI,MDA-MB-231; read-out: Log10TGI (converted),22.4 µM
same,TGI,MDA-MB-231; read-out: TGI,22.3 µM
same,GI50,[8]; read-out: GI50,2.72 µM
same,CC50,[8]; [18],> 100 µM
same,GI50,[8]; [19],2.69 µM
same,CC50,[8]; [20],> 100 µM
same,TGI,[8]; read-out: Log10TGI (converted),24.5 µM
same,TGI,[8]; read-out: TGI,24.8 µM
same,GI50,HCT-116 [9]; read-out: GI50,3 µM
same,CC50,HCT-116 [9]; [18],36.9 µM
same,GI50,HCT-116 [9]; [19],3.02 µM
same,CC50,HCT-116 [9]; [20],37.2 µM
same,TGI,HCT-116 [9]; read-out: Log10TGI (converted),13.5 µM
same,TGI,HCT-116 [9]; read-out: TGI,13.6 µM
same,GI50,SR; read-out: GI50,0.798 µM
same,CC50,SR; [18],23.9 µM
same,GI50,SR; [19],0.794 µM
same,CC50,SR; [20],24 µM
same,TGI,SR; read-out: Log10TGI (converted),3.72 µM
same,TGI,SR; read-out: TGI,3.67 µM
same,Activity,[10],28%
same,Activity,UO-31,42%
same,Activity,RXF 393 [11],44%
same,Activity,T47D,76%
same,Activity,SN12C [12],79%
same,Activity,ACHN [13],97%
same,Activity,OVCAR-3 [14],90%
same,Activity,HCT-116 [15],82%
same,Activity,MCF7,103%
same,Activity,RXF 393 [16],85%
same,Activity,SW-620,97%
same,Activity,COLO 205,84%
same,Activity,NCI-H23,92%
same,Activity,SK-MEL-5,21%
same,Activity,SF-268 [17],43%
